Test [1] can be described thus: Ability to inhibit rabbit liver Acyl coenzyme A:cholesterol acyltransferase 1. More on the design: species or system Oryctolagus cuniculus. The method, boiled down: (§1)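 Liver microsomes from Japanese white rabbits, prepared in 0.154 M phosphate buffer pH 7.4 with 40 mM NaF. Assay mix: 36 μM BSA, 2 mM DTT, 0.5 mg/mL microsomes, sonicated liposomes (PC:PS:cholesterol 3:1:8, 8 mg/mL cholesterol). Compound added as 1% (v/v) DMSO solution, preincubated 3 min at 37 °C. Reaction started with 43 μM [14C]oleoyl-CoA, 10 min at 37 °C. Cholesteryl oleate radioactivity measured; IC50 determined.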

Test [2] can be described thus: Inhibition of rabbit small-intestinal Acyl coenzyme A:cholesterol acyltransferase 1. More on the design: species or system Oryctolagus cuniculus. The method, boiled down: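 Source: intestinal mucosa microsomes from cholesterol-fed Japanese white rabbits. Mucosa homogenized in 40 mM phosphate pH 7.4 with 30 mM EDTA, 50 mM KCl and 0.1 M sucrose; spun 10000g for 30 min, then 105000g for 1 h, at 4 °C.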

Test [3] deals with Rattus norvegicus. In words: Serum total cholesterol-lowering activity in the cholesterol-fed rats expressed as the ratio of the observed reduction to the difference between the control and normal levels 100 (3 mg/kg po). The format is functional. The method, boiled down:
(§2)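 Male Wistar rats (8–9 weeks, 200 g, n = 6/group) on normal chow for 7 days, then a 2% cholesterol/1% cholic acid/12% coconut oil diet for 3 days. Compound in 0.5% methyl cellulose given orally once daily for 3 days at the listed dose; controls got vehicle. After a 16 h fast, aortic blood taken; serum cholesterol measured enzymatically. % change = (A−B)/(B−C)×100, with B = control and C = normal-diet rats.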

Test [4] deals with Rattus norvegicus. Nature of the test: Serum total cholesterol-lowering activity in the cholesterol-fed rats expressed as the ratio of the observed reduction to the difference between the control and normal levels 100. (0.3 mg/kg, po). The format is functional. In outline: as §2
The species entered for test [5] is Rattus norvegicus. In words: IC50 is the concentration that inhibits 50% of the enzyme activity was evaluated by measuring the ability to inhibit acetyl-LDL-induced cholesteryl ester accumulation in rat peritoneal macrophages. The format is functional. In outline: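 Peritoneal macrophages from nonstimulated male Wistar rats (250–300 g), 3 × 10^6 per dish in 10% FBS-DMEM, adhered 2 h at 37 °C in 5% CO2. Washed in 3% BSA-DMEM, then incubated 16 h with 25 µg/mL acetylated human LDL, [14C]oleate-BSA and compound. Lipids extracted in hexane–2-propanol with [3H]cholesteryl oleate recovery standard. Cholesteryl oleate isolated by TLC and counted; IC50 determined for ester accumulation.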

The nature of test [6]: Ability to inhibit rabbit liver Acyl coenzyme A:cholesterol acyltransferase 1. More on the design: species or system Oryctolagus cuniculus. The method, boiled down:
as §1

Test [7] concerns Rattus norvegicus. Nature of the test: Serum total cholesterol-lowering activity in the cholesterol-fed rat expressed as the ratio of the observed reduction to the difference between the control and normal levels 100 (3 mg/kg po). It is filed as functional. The method, boiled down: as §2
The subject of test [8] is Rattus norvegicus. In words: Serum total cholesterol-lowering activity in the cholesterol-fed rats expressed as the ratio of the observed reduction to the difference between the control and normal levels 100 (0.3 mg/kg po). It is filed as functional. The method, boiled down:
as §2

Test [9] concerns Rattus norvegicus. In words: Serum total cholesterol-lowering activity in the cholesterol-fed rat expressed as the ratio of the observed reduction to the difference between the control and normal levels 100 (0.1 mg/kg po). It is filed as functional. The method, boiled down: as §2
Test [10] relates to Rattus norvegicus. In words: Serum total cholesterol-lowering activity in the cholesterol-fed rat expressed as the ratio of the observed reduction to the difference between the control and normal levels 100 (0.3 mg/kg, po). The format is functional. In outline: as §2
Test [11] relates to Rattus norvegicus. Nature of the test: Serum total cholesterol-lowering activity in the cholesterol-fed rats expressed as the ratio of the observed reduction to the difference between the control and normal levels 100 (10 mg/kg po). The format is functional. The method, boiled down: as §2
For test [12], the system named is Rattus norvegicus. In words: Serum total cholesterol-lowering activity in the cholesterol-fed rats expressed as the ratio of the observed reduction to the difference between the control and normal levels 100 (0.1 mg/kg po). The format is functional. The settings on record: in the assay text read “1 mg/kg po” for “0.1 mg/kg po”. The method, boiled down: as §2

A value given as a limit tells only on which side of the number the result lay.

The IC50 is the midpoint of a concentration-inhibition curve. Lower therefore signals inhibition by little substance. For `COc1ccc2c(c1NC(=O)c1ccc(OCCCCCCOc3ccc(Cl)cc3)cc1)OCCC2=O`, the IC50 in [1] amounted to 59 nM; in [2], 26 nM; in the test listed under Rattus norvegicus [5], 220 nM. The Change with Rattus norvegicus [3] is on record as -79%; in the test on Rattus norvegicus [4] it was -56%.
On to `CCCCCCCCCCC(C)(C)C(=O)Nc1c(OC)c(NC)cc2c1OCCC2=O`, for which half-maximal inhibition in test [2] (IC50) was put at 49 nM.
As to `CCCCCCCCCCC(C)(C)C(=O)Nc1c(OC)cc(OC)cc1OC` [CL-976], the IC50 in test [6] stood at 149 nM; in [2], 140 nM; in the test listed under Rattus norvegicus [5], 3800 nM. Moreover, the Change in the test with Rattus norvegicus [7] is on record as -50%.
In the case of `COc1ccc2c(c1NC(=O)C(C)(C)CCCCCCOc1ccc(Cl)cc1)OCCC2=O`, the IC50 in test [2] was 64 nM. The Change in the test on Rattus norvegicus [8] and in the test on Rattus norvegicus [4] was -53% in each case.
`Cc1ccc2c(=O)ccoc2c1NC(=O)C(C)(C)CCCCCOc1ccc(Cl)cc1` showed an IC50 in [2] of more than 500 nM.
Compound `Cc1ccc2c(c1NC(=O)c1ccccc1)OCCC2=O` yielded a 50% inhibitory concentration (IC50) in [2] of more than 1000 nM.
For `Cc1cc(C)c2c(c1NC(=O)C(C)(C)CCCCCOc1ccc(Cl)cc1)OCCC2=O`, the midpoint of inhibition in [2], the IC50, lay at 400 nM.
`CCCCCCCCCCC(C)(C)C(=O)Nc1c(C)ccc2c1OCCC2=O` returned a half-maximal inhibitory concentration (IC50) in test [2] of 210 nM.
The same measure, in the same setting: with `CCCCCCCCC(C)(C)C(=O)Nc1c(OC)ccc2c1OCCC2=O` the figure was 31 nM.
In test [2], `COc1ccc2c(c1NC(=O)C(C)(C)CCCCCCOc1ccc(Cl)cc1)C(=O)CCO2` displayed a half-inhibitory concentration (IC50) of 180 nM.
Same read-out and setting: then `CCCCCCCCCCOc1ccc2c(c1NC(=O)C(C)(C)CCCCCCOc1ccc(Cl)cc1)OCCC2=O`, with 140 nM; and `COc1ccc2c(c1NC(=O)C(C)(C)CCCCCCOCC(C)C)OCCC2=O`, with 26 nM.
The compound `CCCCCCCCCCC1(C(=O)Nc2c(C)ccc3c2OCCC3=O)CCCC1` returned a concentration for half-maximal inhibition (IC50) in [2] of 170 nM.
On the same count and under the same terms, then `COc1ccc(C(=O)Nc2c(C)ccc3c2OCCC3=O)cc1`, with more than 1000 nM.
With `CCCCCCCCCCOc1ccc2c(c1NC(C)=O)OCCC2=O`, half-maximal inhibition in test [2] (IC50) required 300 nM.
As for `COc1ccc2c(c1NC(=O)c1ccc(OCCCCCCOCC(C)C)cc1)OCCC2=O`, the 50% inhibitory concentration (IC50) in [2] came out at 40 nM.
The same measure, in the same setting: then `CCCCCCCCCCOc1ccc(C(=O)Nc2c(OCCCCCCCCCC)ccc3c2OCCC3=O)cc1`, with more than 100 nM; and `CCCCCCCCCCC(C)(C)C(=O)Nc1c2c(cc([N+](=O)[O-])c1OC)C(=O)CCO2`, with 34 nM.
For `CCCCCCCCCCC(C)(C)C(=O)Nc1c(OC)ccc2c1OCCC2=O`, the IC50 in test [6] stood at 16 nM; in test [2], 13 nM; in the test listed under Rattus norvegicus [5], 160 nM. In addition, the Change in the test on Rattus norvegicus [9] is on record as -61%; with Rattus norvegicus [10] it was -66%.
In turn, `CCCCCCCCCCOc1ccc2c(c1NC(=O)c1ccc(OCCCCCCOc3ccc(Cl)cc3)cc1)OCCC2=O` registered an IC50 in test [2] of 540 nM.
Still for that read-out and setting: then `CCCOCCCCCCC(C)(C)C(=O)Nc1c(OC)ccc2c1OCCC2=O`, with 30 nM; and `CCCCCCCCCCC1(C(=O)Nc2c(C)ccc3c2NCCC3=O)CCCC1`, with 430 nM.
In [2], `Cc1ccc2c(c1NC(=O)C(C)(C)CCCCOc1ccc(Cl)cc1)OCCC2=O` displayed a concentration for half-maximal inhibition (IC50) of 510 nM.
On the same count and under the same terms, with `CCCCCCCCCCOc1ccc(C(=O)Nc2c(OC)ccc3c2OCCC3=O)cc1` the figure was 12 nM.
The same measure, in the same setting: then `CC(C)(C)C(=O)Nc1c(OCCCCCCc2ccccc2)ccc2c1OCCC2=O`, with 24 nM; and `CCCCCCCCCCC(C)(C)C(=O)Nc1c(Cl)ccc2c1OCCC2=O`, with 150 nM; and `CCCCCCCCCCOc1ccc2c(=O)ccoc2c1NC(=O)C(C)(C)C`, with 130 nM.
In [2], `CCCCCCCCCCC(C)(C)C(=O)Nc1c2c(cc(N(C)C)c1OC)C(=O)CCO2` had a half-inhibitory concentration (IC50) of more than 200 nM.
Still for that read-out and setting: then `CCCCCCCCCCC(C)(C)C(=O)Nc1c(OC)ccc2c(=O)cc(CC)oc12`, with 780 nM.
`COc1ccc(OCCCCOc2ccc3c(c2NC(=O)C(C)(C)C)OCCC3=O)cc1` returned an IC50 in test [2] of 43 nM.
The same measure, in the same setting: with `Cc1ccc2c(c1NC(=O)C(C)(C)Cc1ccccc1)OCCC2=O` the figure was more than 1000 nM; with `CCCCCCCCCCC(C)(C)C(=O)Nc1c(OC)ccc2c1OCCC2`, 180 nM.
On to `CCCCCCCCCCOc1ccc2c(c1NC(=O)C(C)(C)C)OCCC2=O`, for which the IC50 in test [6] turned out to be 22 nM; in [2], 14 nM; in the test listed under Rattus norvegicus [5], 130 nM. Further, the Change in the test on Rattus norvegicus [10] is on record as -45%.
For the compound `CCCCCCCCCCC(C)(C)C(=O)Nc1c(OCCC)ccc2c1OCCC2=O`, inhibition in test [2] was half-maximal at 14 nM (IC50).
Still for that read-out and setting: with `CCCCCCCCCCOc1ccc2c(c1NC(=O)C(C)(C)CCCCCCCCCC)OCCC2=O` the figure was 850 nM; with `CCCCCCCCCCC(C)(C)C(=O)Nc1c(OC)ccc2c(=O)ccoc12`, 77 nM; with `COc1ccc2c(c1NC(=O)C(C)(C)CCCCCCc1ccccc1)OCCC2=O`, 44 nM.
`COc1ccc2c(c1NC(=O)C(C)(C)CCCc1ccc(CC(C)C)cc1)OCCC2=O` gave an IC50 in [2] of 17 nM.
In the case of `CCCCCCOc1ccc(CCCC(C)(C)C(=O)Nc2c(OC)ccc3c2OCCC3=O)cc1`, in test [2], the midpoint of inhibition, the IC50, lay at 16 nM. The Change in the test on Rattus norvegicus [3] is reported as -65%.
For the compound `CCCCCCCCCCCCC(C)(C)C(=O)Nc1c(OC)ccc2c1OCCC2=O`, the IC50 in test [2] is 7.5 nM.
Compound `Cc1ccc2c(c1NC(=O)C(C)(C)CCCCCOc1ccc(Cl)cc1)OCCC2=O` displayed an IC50 in test [2] of 470 nM. Besides, in the test with Rattus norvegicus [11], the Change is listed as -53%.
Regarding `CCCCCCCCCCOc1cc(C)c(C(=O)Nc2c(OC)ccc3c2OCCC3=O)c(C)c1`, in test [2], the half-inhibitory concentration (IC50) is more than 200 nM.
As for `CCCc1ccc(CCCC(C)(C)C(=O)Nc2c(OC)ccc3c2OCCC3=O)cc1`, inhibition in [2] was half-maximal at 27 nM (IC50). In addition, in the test with Rattus norvegicus [12], the Change was -54%.

(Values after ChEMBL document CHEMBL1128510, “Potent inhibitors of acyl-CoA:cholesterol acyltransferase. Structure-activity relationships of novel N-(4-oxochroman-8-yl)amides” (J Med Chem, 1995).)
